Experimental data from ChEMBL document CHEMBL3758140, “Exploring the role of chloro and methyl substitutions in 2-phenylthiomethyl-benzoindole derivatives for 5-LOX enzyme inhibition” (Eur J Med Chem, 2016).
The source made the active and inactive calls. The rule behind the calls is not given here.

Key:
[1] = target: T1, Polyunsaturated fatty acid 5-lipoxygenase (Homo sapiens) (UniProt P09917); assay: Inhibition of human recombinant 5-LOX expressed in Escherichia coli BL21 using arachidonic acid as substrate assessed as remaining enzyme activity by measuring LTB4 formation at 1 uM preincubated for 15 mins measured after 10 mins by HPLC analysis
T1 sequence (whole entry): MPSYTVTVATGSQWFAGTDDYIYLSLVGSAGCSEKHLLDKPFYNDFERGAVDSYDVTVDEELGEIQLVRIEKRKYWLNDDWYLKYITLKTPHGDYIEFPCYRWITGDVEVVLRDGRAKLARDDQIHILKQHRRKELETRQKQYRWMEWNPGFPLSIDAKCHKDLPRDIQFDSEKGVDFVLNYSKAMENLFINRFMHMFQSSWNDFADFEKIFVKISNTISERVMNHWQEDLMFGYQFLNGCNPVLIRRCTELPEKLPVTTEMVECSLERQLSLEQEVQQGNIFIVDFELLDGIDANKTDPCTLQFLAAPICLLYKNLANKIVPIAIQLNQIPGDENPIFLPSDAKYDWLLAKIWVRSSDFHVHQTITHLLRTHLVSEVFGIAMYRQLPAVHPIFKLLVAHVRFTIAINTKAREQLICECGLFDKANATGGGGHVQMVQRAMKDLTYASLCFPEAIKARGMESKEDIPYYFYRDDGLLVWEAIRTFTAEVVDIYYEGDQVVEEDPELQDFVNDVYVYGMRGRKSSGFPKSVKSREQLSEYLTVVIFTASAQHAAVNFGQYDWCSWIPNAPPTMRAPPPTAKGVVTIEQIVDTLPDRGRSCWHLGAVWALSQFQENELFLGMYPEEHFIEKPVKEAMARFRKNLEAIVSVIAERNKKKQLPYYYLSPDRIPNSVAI
How it was run: (§1)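 Human recombinant 5-LOX expressed in E. coli BL21 (pT3-5LO) at 37 °C, purified, and used immediately. 0.5 µg enzyme in PBS/EDTA preincubated with compound for 15 min at 4 °C, then prewarmed 30 s at 37 °C. Reaction started with 2 mM CaCl₂ plus 20 µM arachidonic acid, run 10 min at 37 °C, and metabolites analyzed by HPLC. Mean ± S.E.M., n = 3–4.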

[2] = target: T2, Polyunsaturated fatty acid 5-lipoxygenase (Homo sapiens, UniProt P09917); assay: Inhibition of human recombinant 5-LOX expressed in Escherichia coli BL21 using arachidonic acid as substrate assessed as LTB4 formation preincubated for 15 mins measured after 10 mins by HPLC analysis; how it was run: as §1
T2 sequence (P09917 whole entry): T1 sequence (whole entry)

[3] = target: T2, Polyunsaturated fatty acid 5-lipoxygenase; assay: Inhibition of 5-LOX in human intact polymorphonuclear leukocytes preincubated for 15 mins with CaCl2, A23187 measured after 10 mins by HPLC analysis
How it was run: (§2)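 Human PMNL isolated from blood of healthy adult donors. 5 × 10⁶ cells in 1 ml PG buffer preincubated with compound for 15 min at 37 °C, then stimulated with 1 mM CaCl₂ plus 2.5 µM A23187. After 10 min at 37 °C, stopped with methanol, centrifuged, and supernatant products analyzed by HPLC. Mean ± S.E.M., n = 3–4.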

[4] = target: T1, Polyunsaturated fatty acid 5-lipoxygenase (Homo sapiens); assay: Inhibition of 5-LOX in human intact polymorphonuclear leukocytes assessed as remaining enzyme activity at 10 uM preincubated for 15 mins with CaCl2, A23187 measured after 10 mins by HPLC analysis; how it was run: as §2
[5] = target: T1, Polyunsaturated fatty acid 5-lipoxygenase (Homo sapiens); assay: Inhibition of human recombinant 5-LOX expressed in Escherichia coli BL21 using arachidonic acid as substrate assessed as remaining enzyme activity by measuring LTB4 formation at 10 uM preincubated for 15 mins measured after 10 mins by HPLC analysis; how it was run: as §1
[6] = target: T3, Prostaglandin E synthase (Homo sapiens) (UniProt O14684); assay: Inhibition of IL-1beta-activated m-PGES-1 in microsome of human A549 cells assessed as PGE2 formation at 10 uM preincubated for 15 mins followed by PGH2 addition measured after 1 min by RP-HPLC analysis; type: cell-based
T3 sequence (whole entry): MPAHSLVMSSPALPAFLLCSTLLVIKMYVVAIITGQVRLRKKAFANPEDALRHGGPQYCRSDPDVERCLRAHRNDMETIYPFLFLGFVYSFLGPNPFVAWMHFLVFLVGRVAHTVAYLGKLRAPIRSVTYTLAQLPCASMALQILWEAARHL
How it was run: (§3)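 Microsomes from A549 cells prepared by sonication and differential centrifugation (10,000 g, then 174,000 g), stored at −80 °C. Diluted in 0.1 M potassium phosphate pH 7.4 with 2.5 mM glutathione and preincubated with compound (DMSO vehicle, 1% final) 15 min at 4 °C. Started with 20 µM PGH₂ (final), run 1 min at 4 °C, stopped with FeCl₂/citric acid plus 11β-PGE₂ internal standard. PGE₂ isolated by C18 SPE and quantified by RP-HPLC with UV at 195 nm. IC50 from three determinations at 0.1, 1 and 10 µM.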

[7] = target: T3, Prostaglandin E synthase (Homo sapiens); assay: Inhibition of IL-1beta-activated m-PGES-1 in microsome of human A549 cells assessed as remaining enzyme activity by measuring PGE2 formation at 10 uM preincubated for 15 mins followed by PGH2 addition measured after 1 min by RP-HPLC analysis; type: cell-based; how it was run: as §3
[8] = tested on: Mus musculus; assay: Antiinflammatory activity in ICR mouse assessed as reduction in carrageenan-induced paw oedema volume at 4 mg/kg, ip administered 30 mins before carrageenan challenge measured after 4 hrs by hydroplethysmometer; type: functional; design: scale not given: the % may be the effect or the level left
How it was run: (§4)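 Male ICR mice, 8 weeks, housed 5 per cage with 12:12 h light:dark cycle, 22 ± 1 °C, 60 ± 10% humidity, acclimatized at least 1 week. Compounds given i.p. (1–4 mg/kg; zileuton reference 20 mg/kg) 30 min before intraplantar carrageenan. Hind paw volume increase (oedema) followed for 6 h versus vehicle-treated group. Mean ± SEM, n = 6–8 per group.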

[9] = target: T4, Prostaglandin E synthase (Homo sapiens, UniProt O14684); assay: Inhibition of IL-1beta-activated m-PGES-1 in microsome of human A549 cells assessed as PGE2 formation preincubated for 15 mins followed by PGH2 addition measured after 1 min by RP-HPLC analysis; type: cell-based; how it was run: as §3
T4 sequence (O14684 whole entry): T3 sequence (whole entry)

[10] = tested on: Mus musculus; assay: Antiinflammatory activity in ICR mouse assessed as reduction in carrageenan-induced paw oedema volume at 1 to 4 mg/kg, ip administered 30 mins before carrageenan challenge measured after 2 to 4 hrs by hydroplethysmometer relative to vehicle-treated control; type: functional, organism-based; how it was run: as §4
[11] = tested on: Mus musculus; assay: Antiinflammatory activity in ICR mouse assessed as reduction in carrageenan-induced paw oedema volume at 20 mg/kg, ip administered 30 mins before carrageenan challenge measured after 0 to 6 hrs by hydroplethysmometer; type: functional; design: scale not given: the % may be the effect or the level left; how it was run: as §4

| IC50 [2] | IC50 [3] | SMILES | also measured |
| --- | --- | --- | --- |
| > 1000 nM | 257 nM | CCOC(=O)c1c(CSc2cccc(Cl)c2)[nH]c2c1cc(O)c1ccccc12 | Activity [1]: 63.8% |
| 930 nM | 237 nM | CCOC(=O)c1c(CSc2ccc(Cl)c(Cl)c2)[nH]c2c1cc(O)c1ccccc12 | – |
| 820 nM | 182 nM | CCOC(=O)c1c(CSc2ccccc2Cl)[nH]c2c1cc(O)c1ccccc12 | – |
| 330 nM | 255 nM | CCOC(=O)c1c(CSc2ccccc2C)[nH]c2c1cc(O)c1ccccc12 | – |
| 170 nM | 190 nM | CCOC(=O)c1c(CSc2c(Cl)cccc2Cl)[nH]c2c1cc(O)c1ccccc12 | IC50 [9]: 1330 nM; Activity [8]: 9.1%; Activity [10]: inactive |
| 200 nM | 370 nM | CCOC(=O)c1c(CSc2c(C)cc(C)cc2C)[nH]c2c1cc(O)c1ccccc12 | IC50 [9]: 1930 nM; Activity [8]: 77.4% |
| > 1000 nM | 290 nM | CCOC(=O)c1c(CSc2cc(C)cc(C)c2)[nH]c2c1cc(O)c1ccccc12 | Activity [1]: 63% |
| > 1000 nM | 170 nM | CCOC(=O)c1c(CSc2c(C)cccc2C)[nH]c2c1cc(O)c1ccccc12 | Activity [1]: 65.9% |
| > 1000 nM | 657 nM | CCOC(=O)c1c(CSc2cccc(Cl)c2Cl)[nH]c2c1cc(O)c1ccccc12 | Activity [1]: 72% |
| 220 nM | 240 nM | CCOC(=O)c1c(CSc2cc(Cl)cc(Cl)c2)[nH]c2c1cc(O)c1ccccc12 | IC50 [9]: 13800 nM; Activity [8]: 60%; Activity [10]: Active |

Further lines, the compound ahead of its results:

| SMILES | IC50 [2] | IC50 [3] | also measured |
| --- | --- | --- | --- |
| CCOC(=O)c1c(CSc2ccccc2Cl)n(C)c2c1cc(O)c1ccccc12 | > 10000 nM | > 10000 nM | Activity [4]: 61.9%; Activity [5]: 81.4% |
| CCOC(=O)c1c(CSc2ccccc2Cl)n(CC)c2c1cc(OCC)c1ccccc12 | > 10000 nM | > 10000 nM | Activity [4]: 95.5%; Activity [5]: 99.4% |
| CCOC(=O)c1c(CSc2ccccc2Cl)[nH]c2c1cc(OC)c1ccccc12 | 1740 nM | 1150 nM | – |
| CCOC(=O)c1c(CSc2c(C)cc(C)cc2C)n(C)c2ccc(O)cc12 | – | – | inhibition [6]: 27.8%; Activity [7]: 87.3%; Activity [8]: 60.9% |
| CCOC(=O)c1c(CSc2ccccc2Cl)[nH]c2c1cc(OCC)c1ccccc12 | 2040 nM | 1260 nM | – |
| CC(c1cc2ccccc2s1)N(O)C(N)=O (configuration not stated) [ZILEUTON] | – | – | Activity [11]: 38.2% |
| CCOC(=O)c1c(CSc2ccccc2Cl)n(C)c2c1cc(OC)c1ccccc12 | > 10000 nM | > 10000 nM | Activity [4]: 97.6%; Activity [5]: 98.7% |
